Reference: ChEMBL document CHEMBL4819011, “Structure-based discovery of 1H-indole-2-carboxamide derivatives as potent ASK1 inhibitors for potential treatment of ulcerative colitis” (Eur J Med Chem, 2021)

These molecules were tested against T1, Mitogen-activated protein kinase kinase kinase 5 (Homo sapiens, UniProt Q99683) (assay: Inhibition of N-terminal GST-tagged recombinant human full length ASK1 expressed in baculovirus-infected Sf21 cells using STK-Substrate-3 biotin as substrate in presence of ATP measured after 2 hrs by HTRF assay).
T1 sequence (Q99683 whole entry): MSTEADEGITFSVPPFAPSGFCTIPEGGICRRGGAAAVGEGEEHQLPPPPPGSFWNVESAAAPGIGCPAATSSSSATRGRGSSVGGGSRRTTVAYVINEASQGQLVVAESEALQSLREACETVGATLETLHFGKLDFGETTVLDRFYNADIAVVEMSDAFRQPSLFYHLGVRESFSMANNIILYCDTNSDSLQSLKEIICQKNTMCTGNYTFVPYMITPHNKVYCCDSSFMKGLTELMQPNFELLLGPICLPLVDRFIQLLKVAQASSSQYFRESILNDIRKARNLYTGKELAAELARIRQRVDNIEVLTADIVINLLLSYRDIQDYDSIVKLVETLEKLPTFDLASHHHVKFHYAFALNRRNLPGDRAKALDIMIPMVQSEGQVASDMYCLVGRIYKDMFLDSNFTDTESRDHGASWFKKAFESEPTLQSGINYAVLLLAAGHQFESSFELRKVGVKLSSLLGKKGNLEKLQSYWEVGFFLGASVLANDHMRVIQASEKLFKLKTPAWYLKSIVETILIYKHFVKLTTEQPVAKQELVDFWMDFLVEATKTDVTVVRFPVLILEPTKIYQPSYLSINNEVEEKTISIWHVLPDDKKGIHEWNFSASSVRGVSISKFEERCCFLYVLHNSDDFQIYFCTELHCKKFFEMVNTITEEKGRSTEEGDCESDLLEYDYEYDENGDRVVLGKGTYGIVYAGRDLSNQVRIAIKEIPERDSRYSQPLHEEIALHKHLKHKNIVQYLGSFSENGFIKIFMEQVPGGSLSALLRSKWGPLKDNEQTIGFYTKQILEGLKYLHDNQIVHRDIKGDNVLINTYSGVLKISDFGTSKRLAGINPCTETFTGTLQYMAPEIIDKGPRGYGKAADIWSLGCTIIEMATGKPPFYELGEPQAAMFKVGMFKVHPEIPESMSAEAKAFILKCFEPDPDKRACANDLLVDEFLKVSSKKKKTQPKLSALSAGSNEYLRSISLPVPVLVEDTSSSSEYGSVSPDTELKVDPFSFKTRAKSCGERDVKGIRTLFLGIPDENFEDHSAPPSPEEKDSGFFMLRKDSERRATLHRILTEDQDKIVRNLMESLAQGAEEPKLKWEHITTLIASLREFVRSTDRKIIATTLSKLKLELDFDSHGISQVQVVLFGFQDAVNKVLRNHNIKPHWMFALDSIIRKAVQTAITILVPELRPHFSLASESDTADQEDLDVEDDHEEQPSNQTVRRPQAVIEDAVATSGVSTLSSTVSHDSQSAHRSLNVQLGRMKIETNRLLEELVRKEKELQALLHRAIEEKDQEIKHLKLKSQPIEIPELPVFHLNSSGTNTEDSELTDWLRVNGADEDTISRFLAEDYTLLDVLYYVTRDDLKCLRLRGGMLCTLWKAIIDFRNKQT
Summary of the method: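 HTRF assay with full-length recombinant human ASK1 at final 2 nM, in buffer containing 5 mM MgCl₂ and 1 mM DTT, 2% DMSO. Reaction run with STK-Substrate 3-biotin (final 2 µM) and ATP for 2 h at rt. STK S3 antibody-Eu then added and incubated a further 1 h. Read at 340 nm excitation and 665 nm emission. IC50 reported as mean ± SD from two independent experiments.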

SMILES	IC50
CC(C)n1cnnc1-c1cccc(NC(=O)c2cc3cccc(-c4cn[nH]c4)c3[nH]2)n1	38.9 nM
CC(C)n1cnnc1-c1cccc(NC(=O)c2[nH]c3ccccc3c2-c2ccoc2)n1	143 nM
CC(C)n1cnnc1-c1cccc(NC(=O)c2cc3ccccc3[nH]2)n1	41.4 nM
CC(C)n1cnnc1-c1cccc(NC(=O)c2cc3cccc(-c4ccsc4)c3[nH]2)n1	153 nM
CC(C)n1cnnc1-c1cccc(NC(=O)c2cc3cccnc3[nH]2)n1	125 nM
CC(C)n1cnnc1-c1cccc(NC(=O)c2cc3cc(-c4cn[nH]c4)ccc3[nH]2)n1	31.6 nM
CC(C)n1cnnc1-c1cccc(NC(=O)c2nc3ccccc3s2)n1	506 nM
CC(C)n1cnnc1-c1cccc(NC(=O)c2cc3cccc(Cl)c3[nH]2)n1	89.6 nM
CC(=O)Nc1cccc2cc(C(=O)Nc3cccc(-c4nncn4C(C)C)n3)[nH]c12	240 nM
CC(C)n1cnnc1-c1cccc(NC(=O)c2cc3c(-c4cnn(C)c4)cccc3[nH]2)n1	19.6 nM
CC(C)n1cnnc1-c1cccc(NC(=O)c2cc3cccc(-c4ccncc4)c3[nH]2)n1	23.1 nM
C[C@H](CO)n1cnnc1-c1cccc(NC(=O)c2cc3ccccc3[nH]2)n1	65.5 nM
CCOC(C)n1cc(-c2ccc3cc(C(=O)Nc4cccc(-c5nncn5C(C)C)n4)[nH]c3c2)cn1 (stereo not drawn)	91.1 nM
Cc1c(C(=O)Nc2cccc(-c3nncn3C(C)C)n2)oc2ccccc12	1110 nM
CC(C)n1cnnc1-c1cccc(NC(=O)c2cc3ccc(-c4cccnc4)cc3[nH]2)n1	68.5 nM
CC(C)n1cnnc1-c1cccc(NC(=O)c2cc3ccccc3n2C)n1	743 nM
CC(C)n1cnnc1-c1cccc(NC(=O)c2cc3ccccc3o2)n1	152 nM
CC(C)n1cnnc1-c1cccc(NC(=O)c2cc3ccc(-c4cn[nH]c4)cc3[nH]2)n1	37.5 nM
Cc1c(C(=O)Nc2cccc(-n3cnnn3)c2)oc2ccccc12	16700 nM
COc1ccc2cc(C(=O)Nc3cccc(-c4nncn4C(C)C)n3)[nH]c2c1	54.3 nM
CC(C)n1cnnc1-c1cccc(NC(=O)c2cc3ccc(-c4cnn(C5CCOCC5)c4)cc3[nH]2)n1	73.7 nM
Cc1c(C(=O)Nc2cccc(-c3nncn3C(C)C)n2)[nH]c2ccccc12	88.2 nM

These molecules were tested against T1, Mitogen-activated protein kinase kinase kinase 5 (assay: Inhibition of ASK1 (unknown origin)).

SMILES	IC50
Cc1cc(F)c(C(=O)Nc2cccc(-c3nncn3[C@@H](C)C(F)(F)F)n2)cc1-n1cnc(C2CC2)c1	4.3 nM
